Source: ChEMBL document CHEMBL1123408, “Influence of alkyl-chain fluorination on the action of mammary tumor inhibiting 2,3-bis(hydroxyphenyl)butanes and 2,3-bis(hydroxyphenyl)but-2-enes” (1986)
Each block holds one compound with its values, some of them ahead of it.

Key:
[1] = molecular target: T1, Estrogen receptor (Mus musculus) (UniProt O08537+P19785); test: Anti-uterotrophic effect in mice at 100 ug dose; format: functional
Procedure, shortened: (§1)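 Immature female NMRI mice, 20 days old (14.5 ± 1.2 g), randomized into groups of 10. Each received a daily sc injection of compound in 0.1 mL olive oil for 3 days, given together with estrone. Uteri were taken 24 h after the last injection, fixed in Bouin's solution, washed, dried and weighed. The read-out was inhibition of estrone-stimulated uterine growth.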

[2] = molecular target: T1, Estrogen receptor (Mus musculus); test: (§2) Uterotrophic effect in mice at 0 ug dose; format: functional, tissue-based; parameters: unit not given here; conditions: Uterus
Procedure, shortened: (§3)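 Immature female NMRI mice, 20 days old, 10 per group, given daily sc injections of 0.1 mL olive oil solution for 3 days. Uteri removed 24 h after the last dose, fixed in Bouin's solution, washed, dried and weighed. Antiestrogenic testing measured inhibition of estrone-stimulated uterine growth.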

[3] = molecular target: T1, Estrogen receptor (Mus musculus); test: Anti-uterotrophic effect in mice at 25 ug dose; format: functional; procedure, shortened: as §1
Rattus norvegicus [4] = test: Final tumor number in DMBA-Induced Hormone-Dependent Mammary Carcinoma in rats at 2 mg/kg dose; format: functional
Rattus norvegicus [5] = test: Percent progression in DMBA-Induced Hormone-Dependent Mammary Carcinoma in rats at 2 mg/kg dose; format: functional
[6] = molecular target: T1, Estrogen receptor (Mus musculus); test: (§4) Uterotrophic effect in mice at 0.1 ug dose; format: functional, tissue-based; parameters: unit not given here; conditions: Uterus; procedure, shortened: as §3
Rattus norvegicus [7] = test: Percent progression in DMBA-Induced Hormone-Dependent Mammary Carcinoma model in rats at 5 mg/kg dose; format: functional
Rattus norvegicus [8] = test: Initial tumor number in DMBA-Induced Hormone-Dependent Mammary Carcinoma in rats at 5 mg/kg dose; format: functional
Rattus norvegicus [9] = test: Percent unchanged tumors in DMBA-Induced Hormone-Dependent Mammary Carcinoma in rats at 5 mg/kg dose; format: functional
[10] = molecular target: T1, Estrogen receptor (Mus musculus); test: (§5) Uterotrophic effect in mice at 1 ug dose; format: functional, tissue-based; parameters: unit not given here; conditions: Uterus; procedure, shortened: as §3
[11] = molecular target: T1, Estrogen receptor (Mus musculus); test: as §4; format: functional, tissue-based; conditions: Uterus; procedure, shortened: as §3
[12] = molecular target: T1, Estrogen receptor (Mus musculus); test: Uterotrophic effect in BD2F mice bearing transplantable hormone dependent MXT at 20 mg dose; format: functional, tissue-based; conditions: Uterus
Procedure, shortened: (§6)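 MXT-bearing female BD2F1 mice (10 per group) dosed sc in olive oil three times weekly for 6 weeks from the day after tumor transplantation. Uteri excised at sacrifice and dry weight determined; values given as mean ± SD.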

Rattus norvegicus [13] = test: Percent complete remission in DMBA-Induced Hormone-Dependent Mammary Carcinoma in rats at 5 mg/kg dose; format: functional
[14] = molecular target: T1, Estrogen receptor (Mus musculus); test: Uterotrophic effect in mice at 25 ug dose; format: functional, tissue-based; parameters: unit not given here; conditions: Uterus; procedure, shortened: as §3
Rattus norvegicus [15] = test: Percent change in body weight in DMBA-Induced Hormone-Dependent Mammary Carcinoma rats at 5 mg/kg dose; format: functional
[16] = molecular target: T1, Estrogen receptor (Mus musculus); test: Uterotrophic effect in BD2F mice bearing transplantable hormone dependent MXT at 4 mg dose; format: functional, tissue-based; conditions: Uterus; procedure, shortened: as §6
Rattus norvegicus [17] = test: Percent change in total tumor area in DMBA-Induced Hormone-Dependent Mammary Carcinoma rats at 2 mg/kg dose; format: functional
Rattus norvegicus [18] = test: Initial in tumor number in DMBA-Induced Hormone-Dependent Mammary Carcinoma in rats at 2 mg/kg dose; format: functional
[19] = molecular target: T1, Estrogen receptor (Mus musculus); test: Uterotrophic effect in mice at 1000 ug dose; format: functional, tissue-based; parameters: unit not given here; conditions: Uterus; procedure, shortened: as §3
Rattus norvegicus [20] = test: Percent complete remission in DMBA-Induced Hormone-Dependent Mammary Carcinoma in rats at 2 mg/kg dose; format: functional
[21] = molecular target: T1, Estrogen receptor (Mus musculus); test: (§7) Uterotrophic effect in mice at 10 ug dose; format: functional, tissue-based; parameters: unit not given here; conditions: Uterus; procedure, shortened: as §3
[22] = molecular target: T1, Estrogen receptor (Mus musculus); test: Anti-uterotrophic effect in mice at 1 ug dose; format: functional; procedure, shortened: as §1
[23] = molecular target: T1, Estrogen receptor (Mus musculus); test: (§8) Uterotrophic effect in mice at 100 ug dose; format: functional, tissue-based; conditions: Uterus; procedure, shortened: as §3
Rattus norvegicus [24] = test: Percent partial remission in DMBA-Induced Hormone-Dependent Mammary Carcinoma in rats at 5 mg/kg dose; format: functional
Rattus norvegicus [25] = test: Percent change in total tumor area in DMBA-Induced Hormone-Dependent Mammary Carcinoma rats at 5 mg/kg dose; format: functional
[26] = molecular target: T1, Estrogen receptor (Mus musculus); test: as §2; format: functional, tissue-based; parameters: unit not given here; conditions: Uterus; procedure, shortened: as §3; remark: listed apart in the source
[27] = molecular target: T1, Estrogen receptor (Mus musculus); test: as §5; format: functional, tissue-based; conditions: Uterus; procedure, shortened: as §3
Rattus norvegicus [28] = test: Final tumor number in DMBA-Induced Hormone-Dependent Mammary Carcinoma in rats at 5 mg/kg dose; format: functional
Mus musculus [29] = species on record: Mus musculus; test: Relative average tumor wet weight in treated compared to untreated mice at 4 mg dose; format: functional
Procedure, shortened: (§9)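 Syngeneic female BD2F1 mice (8–10 weeks) received sc trocar implants of 1–2-mm³ MXT tumor pieces, 10 per group. Treatment began the next day: sc doses in olive oil (solution or suspension), three times weekly for 6 weeks. Tamoxifen-treated control group included. Tumor wet weight measured at sacrifice; expressed as % T/C versus untreated controls.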

[30] = molecular target: T1, Estrogen receptor (Mus musculus); test: Anti-uterotrophic effect in mice at 10 ug dose; format: functional; procedure, shortened: as §1
[31] = molecular target: T1, Estrogen receptor (Mus musculus); test: as §7; format: functional, tissue-based; conditions: Uterus; procedure, shortened: as §3
[32] = molecular target: T1, Estrogen receptor (Mus musculus); test: as §8; format: functional, tissue-based; parameters: unit not given here; conditions: Uterus; procedure, shortened: as §3
Rattus norvegicus [33] = test: Percent partial remission in DMBA-Induced Hormone-Dependent Mammary Carcinoma in rats at 2 mg/kg dose; format: functional
Rattus norvegicus [34] = test: Percent change in body weight in DMBA-Induced Hormone-Dependent Mammary Carcinoma rats at 2 mg/kg dose; format: functional
Rattus norvegicus [35] = test: Percent unchanged tumors in DMBA-Induced Hormone-Dependent Mammary Carcinoma in rats at 2 mg/kg dose; format: functional
Mus musculus [36] = species on record: Mus musculus; test: Relative average tumor wet weight in treated compared to untreated mice at 20 mg dose; format: functional; procedure, shortened: as §9
Mus musculus [37] = species on record: Mus musculus; test: Relative average tumor wet weight in treated compared to untreated mice at 1.33 mg dose; format: functional
Procedure, shortened: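 MXT mammary tumor pieces of 1-2 mm³ from syngeneic donors were implanted sc by trocar into female BD2F₁ mice aged 8-10 weeks (20.0 ± 1.7 g), groups of 10. From the next day, compound in olive oil was given sc three times weekly for 6 weeks. Tumor wet weight was measured at the end and expressed as % T/C.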

[38] = molecular target: T1, Estrogen receptor (Mus musculus); test: Uterotrophic effect in BD2F mice bearing transplantable hormone dependent MXT at 8 mg dose; format: functional, tissue-based; conditions: Uterus; procedure, shortened: as §6
[39] = molecular target: T1, Estrogen receptor (Mus musculus); test: Uterotrophic effect in BD2F mice bearing transplantable hormone dependent MXT at 1.33 mg dose; format: functional, tissue-based; conditions: Uterus; procedure, shortened: as §6
Mus musculus [40] = species on record: Mus musculus; test: Relative average tumor wet weight in treated compared to untreated mice at 8 mg dose; format: functional; procedure, shortened: as §9

T1 sequence (O08537 whole entry, looked up): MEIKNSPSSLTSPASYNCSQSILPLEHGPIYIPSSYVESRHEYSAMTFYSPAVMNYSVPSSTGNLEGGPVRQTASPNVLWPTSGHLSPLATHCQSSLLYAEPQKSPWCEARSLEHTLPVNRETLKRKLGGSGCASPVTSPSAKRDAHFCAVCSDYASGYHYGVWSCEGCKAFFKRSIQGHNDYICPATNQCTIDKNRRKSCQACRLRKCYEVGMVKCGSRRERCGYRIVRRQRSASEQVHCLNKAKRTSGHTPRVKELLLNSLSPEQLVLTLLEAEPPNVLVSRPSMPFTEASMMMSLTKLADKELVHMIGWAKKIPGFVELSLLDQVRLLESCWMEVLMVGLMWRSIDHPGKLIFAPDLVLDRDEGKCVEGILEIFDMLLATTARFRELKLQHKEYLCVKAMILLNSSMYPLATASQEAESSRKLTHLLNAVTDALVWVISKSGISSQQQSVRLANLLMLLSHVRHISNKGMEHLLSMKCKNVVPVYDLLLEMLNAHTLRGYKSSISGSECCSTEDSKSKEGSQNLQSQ
T1 sequence (P19785 whole entry, looked up): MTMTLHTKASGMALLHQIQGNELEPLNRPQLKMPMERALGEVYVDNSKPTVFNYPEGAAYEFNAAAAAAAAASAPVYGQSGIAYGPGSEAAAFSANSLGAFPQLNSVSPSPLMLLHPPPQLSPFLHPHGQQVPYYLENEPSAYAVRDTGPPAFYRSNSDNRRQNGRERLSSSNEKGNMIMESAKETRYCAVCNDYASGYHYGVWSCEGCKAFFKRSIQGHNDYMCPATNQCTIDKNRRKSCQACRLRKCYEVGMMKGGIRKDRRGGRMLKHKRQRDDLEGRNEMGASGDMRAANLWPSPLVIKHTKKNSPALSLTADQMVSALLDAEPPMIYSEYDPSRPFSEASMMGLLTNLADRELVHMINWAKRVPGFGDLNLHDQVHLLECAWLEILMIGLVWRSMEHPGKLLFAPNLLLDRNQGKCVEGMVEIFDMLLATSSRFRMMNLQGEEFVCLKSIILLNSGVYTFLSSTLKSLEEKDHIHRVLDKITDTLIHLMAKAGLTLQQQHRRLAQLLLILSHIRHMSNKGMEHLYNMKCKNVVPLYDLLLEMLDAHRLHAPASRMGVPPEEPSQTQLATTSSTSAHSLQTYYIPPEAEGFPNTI

- inhibition [1]: 18%
- Effect [2]: 13.3
- inhibition [3]: 45.5%
- Effect [6]: 10.1
- Effect [10]: 15.4
- Effect [11]: 10.1
- Effect [12]: 90.1
- Effect [14]: 28.8
- Effect [16]: 84
- Effect [19]: 36
- Effect [21]: 19.8
- inhibition [22]: 36.6%
- Effect [23]: 36.7
- Effect [26]: 10.8
- Effect [27]: 31.4
- inhibition [30]: 34.5%
- Effect [31]: 32
- Effect [32]: 34.8
Compound: Oc1cccc([C@H]([C@H](c2cccc(O)c2)C(F)(F)F)C(F)(F)F)c1
- No. of tumors (Rattus norvegicus [4]): 19
- Tumors (Rattus norvegicus [5]): 47%
- Change in weight (Rattus norvegicus [7]): 38%
- No. of tumors (Rattus norvegicus [8]): 23
- Tumors (Rattus norvegicus [9]): 29%
- Tumors (Rattus norvegicus [13]): 21%
- Change in weight (Rattus norvegicus [15]): -0.4%
- Change in tumor area % (Rattus norvegicus [17]): 165%
- No. of tumors (Rattus norvegicus [18]): 21
- Tumors (Rattus norvegicus [20]): 15%
- Tumors (Rattus norvegicus [24]): 12%
- Change in tumor area % (Rattus norvegicus [25]): 166%
- No. of tumors (Rattus norvegicus [28]): 11
- TC (Mus musculus [29]): 23.9%
- Tumors (Rattus norvegicus [33]): 10%
- Change in weight (Rattus norvegicus [34]): -1.1%
- Tumors (Rattus norvegicus [35]): 28%
- TC (Mus musculus [36]): 10.9%

- Effect [6]: 56.4
- Effect [10]: 52.6
- Effect [16]: 179
- Effect [38]: 169
- Effect [39]: 182
- Effect [21]: 38.2
- Effect [26]: 13.7
Compound: Oc1ccc(/C(=C(/c2ccc(O)cc2)C(F)(F)F)C(F)(F)F)cc1
- TC (Mus musculus [37]): 10.4%
- TC (Mus musculus [40]): 5.2%
- TC (Mus musculus [29]): 5.5%
